B1: Osa-1-4 twister ribozyme (parent)
chain: CCGCCUAACACUGCCAAUGCCGGUCCCAAGCCCGGAUAAAAGUGGAGGGGGCGG

Variants of: B1
Assay: self-cleavage, relative activity (ratio to wild type); higher = more cleavage; co-transcriptional
How it was run: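 The 48 positions downstream of the cleavage site in a DNA template for a 54-nucleotide Oryza sativa twister ribozyme carried 97 % wild-type base and 1 % of each other base. After in vitro transcription (2 h, 37 °C) with co-transcriptional self-cleavage, the RNA was reverse-transcribed with a template-switching oligonucleotide, PCR-amplified and deep-sequenced. Relative activity is the fraction cleaved, judged by reads with or without upstream sequence and normalised to wild type.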

Variant	self-cleavage
A39U G13A	0.05
A39U G13C	0.03
A39U G13U	0.02
A39U G19A	0.35
A39U G19U	0.11
A39U G19C	0.07
A39U G22C	0.06
A39U G22U	0.67
A39U G22A	0.93
A40C G54C	0.07
A40C G54U	0.12
A40C G54A	0.09
A39U U12G	0.15
A39U U12A	0.59
A39U U12C	0.15
A39G U43A	0.8
A39G U43G	0.36
A39G U43C	0.24
A39U G42C	0.11
A39U G42A	0.17
A39U G42U	0.07

Variant	self-cleavage
A39U C32A	0.08
A39U C32U	0.11
A39U C32G	0.1
A39U C31U	0.67
A39U C31G	0.08
A39U C31A	0.03
A40C C14G	0.03
A40C C14A	0.04
A40C C14U	0.05
A39G G50C	0.84
A39G G50A	0.72
A39G G50U	1
A40C A41U	0.42
A40C A41G	0.1
A40C A41C	0.28
A39G G35A	0.78
A39G G35C	0.22
A39G G35U	0.87
A40C U12G	0.47
A40C U12C	0.07
A40C U12A	0.5

Variant	self-cleavage
A40G C21A	0.25
A40G C21U	0.79
A40G C21G	0.08
A39G G34C	0.42
A39G G34U	0.68
A40G C27U	0.11
A40G C27A	0.11
A40G C27G	0.09
A39U G35C	0.19
A39U G35U	0.87
A39U G35A	0.83
A40C G19C	0.02
A40C G19U	0.04
A40C G19A	0.07
A40C U37G	0.12
A40C U37A	0.07
A40C U37C	0.07
A39U A41G	0.26
A39U A41U	1.03
A39U A41C	0.66
A40C G23A	0.06

Variant	self-cleavage
A40C G23U	0.02
A40C G23C	0.02
A39U U43A	0.43
A39U U43C	0.12
A39U U43G	0.18
A40G C20G	0.1
A40G C20U	0.91
A40G C20A	0.78
A40C C20U	0.08
A40C C20A	0.09
A40C C20G	0.04
A40C C33U	0.04
A40C C33A	0.05
A40C C33G	0.02
A39U C33G	0.07
A39U C33A	0.09
A39U C33U	0.52
A40C C11U	0.07
A40C C11G	0.03
A40C C11A	0.05
